Active and inactive are the calls of the source. The rule behind the calls is not given here.
Assays:
SK-OV-3 [1] = assay: Relative resistance, ratio of IC50 for human SKOV3 cells expressing MDR1-6/6 to IC50 for human SKOV3 cells; format: functional
Outline: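 Relative resistance (Rr) is the SRB-derived IC50 in Pgp-overexpressing, MDR-1-transduced SK-OV-3 MDR-1-6/6 cells divided by the IC50 in parental SK-OV-3 cells.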

SK-OV-3 [2] = assay: Antiproliferative activity against human SKOV3 cells by sulforhodamine B assay; format: functional, cell-based
Outline: (§1)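 Antiproliferative read-out by sulforhodamine B assay. HeLa and SK-OV-3 cells were from ATCC; SK-OV-3 MDR-1-6/6 is the Pgp-overexpressing, MDR-1-transduced isogenic partner of the parental line. Each IC50 is the mean of at least 3 independent experiments, with triplicate points in each.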

SK-OV-3 [3] = assay: Antiproliferative activity against human SKOV3 cells expressing MDR1-6/6 by sulforhodamine B assay; format: functional, cell-based; outline: as §1
HeLa [4] = assay: Relative resistance, ratio of IC50 for human HeLa cells expressing tubulin 3beta to IC50 for human HeLa cells; format: functional
HeLa [5] = assay: Antiproliferative activity against human HeLa cells expressing tubulin 3beta by sulforhodamine B assay; format: functional, cell-based
MDA-MB-435 [6] = assay: Antiproliferative activity against human MDA-MB-435 cells by sulforhodamine B assay; format: functional, cell-based
Outline: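 SRB assay against cancer cells obtained from ATCC (MDA-MB-435, HeLa). IC50 is the concentration giving 50% inhibition of proliferation, taken as the mean of at least 3 independent experiments, each run in triplicate points.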

HeLa [7] = assay: Antiproliferative activity against human HeLa cells by sulforhodamine B assay; format: functional, cell-based; outline: as §1
SK-MEL-28 = assay: Growth inhibition of human SK-MEL-28 cells by sulforhodamine B assay; format: functional
MDA-MB-435 [8] = assay: Growth inhibition of human MDA-MB-435 cells by sulforhodamine B assay; format: functional
OVCAR-5 = assay: Growth inhibition of human OVCAR5 cells by sulforhodamine B assay; format: functional
OVCAR-4 = assay: Growth inhibition of human OVCAR4 cells by sulforhodamine B assay; format: functional
NCI-H226 = assay: Growth inhibition of human NCI-H226 cells by sulforhodamine B assay; format: functional
786-0 = assay: Growth inhibition of human 786-0 cells by sulforhodamine B assay; format: functional
HT-29 = assay: Growth inhibition of human HT-29 cells by sulforhodamine B assay; format: functional
SNB-19 = assay: Growth inhibition of human SNB19 cells by sulforhodamine B assay; format: functional
MDA-MB-468 = assay: Growth inhibition of human MDA-MB-468 cells by sulforhodamine B assay; format: functional
NCI/ADR-RES = assay: Growth inhibition of human NCI/ADR-RES cells by sulforhodamine B assay; format: functional
NCI-H522 = assay: Growth inhibition of human NCI-H522 cells by sulforhodamine B assay; format: functional
DU-145 = assay: Growth inhibition of human DU145 cells by sulforhodamine B assay; format: functional
MDA-MB-231 = assay: Growth inhibition of human MDA-MB-231 cells by sulforhodamine B assay; format: functional
SW-620 = assay: Growth inhibition of human SW620 cells by sulforhodamine B assay; format: functional
HCC 2998 = assay: Growth inhibition of human HCC2998 cells by sulforhodamine B assay; format: functional
PC-3 = assay: Growth inhibition of human PC3 cells by sulforhodamine B assay; format: functional
SK-OV-3 [9] = assay: Growth inhibition of human SKOV3 cells by sulforhodamine B assay; format: functional
SK-MEL-2 = assay: Growth inhibition of human SK-MEL-2 cells by sulforhodamine B assay; format: functional
UACC-62 = assay: Growth inhibition of human UACC62 cells by sulforhodamine B assay; format: functional
HL-60(TB) = assay: Growth inhibition of human HL-60(TB) cells by sulforhodamine B assay; format: functional
ACHN = assay: Growth inhibition of human ACHN cells by sulforhodamine B assay; format: functional
SR = assay: Growth inhibition of human SR cells by sulforhodamine B assay; format: functional
SF-295 = assay: Growth inhibition of human SF295 cells by sulforhodamine B assay; format: functional
SK-MEL-5 = assay: Growth inhibition of human SK-MEL-5 cells by sulforhodamine B assay; format: functional
COLO 205 = assay: Growth inhibition of human COLO205 cells by sulforhodamine B assay; format: functional
M14 = assay: Growth inhibition of human M14 cells by sulforhodamine B assay; format: functional
UO-31 = assay: Growth inhibition of human UO31 cells by sulforhodamine B assay; format: functional
HOP-92 = assay: Growth inhibition of human HOP92 cells by sulforhodamine B assay; format: functional
LOX IMVI = assay: Growth inhibition of human LOXIMVI cells by sulforhodamine B assay; format: functional
NCI-H23 = assay: Growth inhibition of human NCI-H23 cells by sulforhodamine B assay; format: functional
RXF 393 = assay: Growth inhibition of human RXF393 cells by sulforhodamine B assay; format: functional
EKVX = assay: Growth inhibition of human EKVX cells by sulforhodamine B assay; format: functional
MDA-MB-435 [10] = assay: Cell cycle arrest in human MDA-MB-435 cells assessed as mitotic accumulation at 850 nM after 24 hrs using propidium iodide staining by flow cytometry; format: functional, cell-based
Outline: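 Cells were then harvested, stained with Krishan's reagent (propidium iodide) and analysed by flow cytometry. Data are plotted as propidium iodide intensity versus number of events.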

NCI-H460 = assay: Growth inhibition of human NCI-H460 cells by sulforhodamine B assay; format: functional
SNB-75 = assay: Growth inhibition of human SNB75 cells by sulforhodamine B assay; format: functional
A549 = assay: Growth inhibition of human A549 cells by sulforhodamine B assay; format: functional
IGROV-1 = assay: Growth inhibition of human IGROV1 cells by sulforhodamine B assay; format: functional
OVCAR-3 = assay: Growth inhibition of human OVCAR-3 cells by sulforhodamine B assay; format: functional
SF-539 = assay: Growth inhibition of human SF539 cells by sulforhodamine B assay; format: functional
SN12C = assay: Growth inhibition of human SN12C cells by sulforhodamine B assay; format: functional
A498 = assay: Growth inhibition of human A498 cells by sulforhodamine B assay; format: functional
MCF7 = assay: Growth inhibition of human MCF7 cells by sulforhodamine B assay; format: functional
TK-10 = assay: Growth inhibition of human TK10 cells by sulforhodamine B assay; format: functional
CCRF-CEM = assay: Growth inhibition of human CCRF-CEM cells by sulforhodamine B assay; format: functional
Bos taurus = species on record: Bos taurus; assay: Displacement of [3H]colchicine from bovine brain tubulin at 5 uM after 10 mins
HCT-15 = assay: Growth inhibition of human HCT15 cells by sulforhodamine B assay; format: functional
K562 = assay: Growth inhibition of human K562 cells by sulforhodamine B assay; format: functional
KM12 = assay: Growth inhibition of human KM12 cells by sulforhodamine B assay; format: functional
OVCAR-8 = assay: Growth inhibition of human OVCAR8 cells by sulforhodamine B assay; format: functional
U-251 = assay: Growth inhibition of human U251 cells by sulforhodamine B assay; format: functional
MOLT-4 = assay: Growth inhibition of human MOLT4 cells by sulforhodamine B assay; format: functional
NCI-H322M = assay: Growth inhibition of human NCI-H322M cells by sulforhodamine B assay; format: functional
[11] = Growth inhibition of human Hs 578T cells by sulforhodamine B assay; format: functional
HOP-62 = assay: Growth inhibition of human HOP62 cells by sulforhodamine B assay; format: functional
MDA-MB-435 [12] = assay: Cell cycle arrest in human MDA-MB-435 cells assessed as formation of aberrant mitotic spindles at 850 nM after 24 hrs using propidium iodide staining by flow cytometry; format: functional, cell-based
SF-268 = assay: Growth inhibition of human SF268 cells by sulforhodamine B assay; format: functional

COc1cc2c(cc1O)CC[C@@H]1[C@@H]2CC[C@]2(C)[C@@H](O)CC[C@@H]12 [2-METHOXYESTRADIOL]
Ratio (SK-OV-3 [1]): 2.6 | IC50 (SK-OV-3 [2]): 867 nM | IC50 (SK-OV-3 [3]): 2270 nM | Ratio (HeLa [4]): 1 | IC50 (HeLa [5]): 586 nM

COc1ccc(Nc2nc(C)nc3c2CC(C)C3)cc1 (racemic)
IC50 (MDA-MB-435 [6]): > 10000 nM

COc1ccc(Nc2[nH]c(C)nc3nccc2-3)cc1
IC50 (MDA-MB-435 [6]): > 10000 nM

COc1ccc(/C=C\c2cc(OC)c(OC)c(OC)c2)cc1OP(=O)(O)O [FOSBRETABULIN]
Ratio (SK-OV-3 [1]): 1.5 | IC50 (SK-OV-3 [2]): 4.5 nM | IC50 (HeLa [7]): 4.7 nM | IC50 (SK-OV-3 [3]): 6.6 nM | Ratio (HeLa [4]): 1.2 | IC50 (HeLa [5]): 5.7 nM

COc1ccc(N(C)c2nc(C)nc3[nH]ccc23)cc1
GI50 (SK-MEL-28): 603 nM | GI50 (MDA-MB-435 [8]): 44.2 nM | GI50 (OVCAR-5): 1670 nM | GI50 (OVCAR-4): 7730 nM | GI50 (NCI-H226): 623 nM | GI50 (786-0): 433 nM | GI50 (HT-29): 279 nM | GI50 (SNB-19): 612 nM | GI50 (MDA-MB-468): 208 nM | IC50 (SK-OV-3 [2]): 278 nM | GI50 (NCI/ADR-RES): 164 nM | GI50 (NCI-H522): 40.2 nM | GI50 (DU-145): 269 nM | GI50 (MDA-MB-231): 1260 nM | GI50 (SW-620): 246 nM | GI50 (HCC 2998): 271 nM | GI50 (PC-3): 509 nM | GI50 (SK-OV-3 [9]): 248 nM | GI50 (SK-MEL-2): 251 nM | GI50 (UACC-62): 625 nM | IC50 (HeLa [7]): 270 nM | GI50 (HL-60(TB)): 190 nM | GI50 (ACHN): 556 nM | GI50 (SR): 87.6 nM | GI50 (SF-295): 269 nM | GI50 (SK-MEL-5): 177 nM | GI50 (COLO 205): 243 nM | GI50 (M14): 218 nM | GI50 (UO-31): 307 nM | GI50 (HOP-92): 4800 nM | GI50 (LOX IMVI): 407 nM | GI50 (NCI-H23): 438 nM | GI50 (RXF 393): 226 nM | GI50 (EKVX): 875 nM | Activity (MDA-MB-435 [10]): Active | GI50 (NCI-H460): 351 nM | IC50 (SK-OV-3 [3]): 435 nM | GI50 (SNB-75): 185 nM | GI50 (A549): 723 nM | GI50 (IGROV-1): 340 nM | GI50 (OVCAR-3): 192 nM | GI50 (SF-539): 288 nM | GI50 (SN12C): 854 nM | GI50 (A498): 198 nM | GI50 (MCF7): 314 nM | GI50 (TK-10): 390 nM | GI50 (CCRF-CEM): 315 nM | inhibition (Bos taurus): 70% | GI50 (HCT-15): 275 nM | GI50 (K562): 179 nM | GI50 (KM12): 181 nM | GI50 (OVCAR-8): 639 nM | GI50 (U-251): 440 nM | GI50 (MOLT-4): 503 nM | GI50 (NCI-H322M): 428 nM | IC50 (HeLa [5]): 186 nM | GI50 [11]: 249 nM | GI50 (HOP-62): 291 nM | Activity (MDA-MB-435 [12]): Active | GI50 (SF-268): 449 nM

Reference: ChEMBL document CHEMBL1275390, “Synthesis and discovery of water-soluble microtubule targeting agents that bind to the colchicine site on tubulin and circumvent Pgp mediated resistance” (J Med Chem, 2010)
